In assay [1] the target is T1, Alpha-1A adrenergic receptor (Homo sapiens, UniProt P35348).
T1 sequence (P35348 whole entry): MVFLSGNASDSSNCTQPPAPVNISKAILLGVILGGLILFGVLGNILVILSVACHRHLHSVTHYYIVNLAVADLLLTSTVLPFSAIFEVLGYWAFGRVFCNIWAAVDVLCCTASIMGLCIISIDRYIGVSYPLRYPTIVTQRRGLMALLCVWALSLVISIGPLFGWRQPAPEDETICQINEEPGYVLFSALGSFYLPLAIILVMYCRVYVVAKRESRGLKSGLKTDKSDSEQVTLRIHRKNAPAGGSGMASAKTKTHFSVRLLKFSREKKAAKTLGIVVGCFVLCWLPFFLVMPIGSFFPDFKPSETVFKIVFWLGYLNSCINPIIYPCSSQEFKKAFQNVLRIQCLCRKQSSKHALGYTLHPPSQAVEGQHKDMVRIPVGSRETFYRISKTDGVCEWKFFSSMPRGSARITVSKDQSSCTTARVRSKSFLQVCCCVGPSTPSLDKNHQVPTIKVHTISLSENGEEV
As to the kind of experiment: Displacement of [3H]prazosin from cloned human adrenergic alpha 1A receptor expressed in CHO cells. In kind it is cell-based. An outline of the steps: (§1)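 Radioligand binding with [3H]prazosin as the label. Membranes came from CHO cells expressing the cloned human receptor. Affinity is expressed as pKi.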

Assay [2] addresses T2, Alpha-1B adrenergic receptor (Homo sapiens, UniProt P35368).
T2 sequence (P35368 whole entry): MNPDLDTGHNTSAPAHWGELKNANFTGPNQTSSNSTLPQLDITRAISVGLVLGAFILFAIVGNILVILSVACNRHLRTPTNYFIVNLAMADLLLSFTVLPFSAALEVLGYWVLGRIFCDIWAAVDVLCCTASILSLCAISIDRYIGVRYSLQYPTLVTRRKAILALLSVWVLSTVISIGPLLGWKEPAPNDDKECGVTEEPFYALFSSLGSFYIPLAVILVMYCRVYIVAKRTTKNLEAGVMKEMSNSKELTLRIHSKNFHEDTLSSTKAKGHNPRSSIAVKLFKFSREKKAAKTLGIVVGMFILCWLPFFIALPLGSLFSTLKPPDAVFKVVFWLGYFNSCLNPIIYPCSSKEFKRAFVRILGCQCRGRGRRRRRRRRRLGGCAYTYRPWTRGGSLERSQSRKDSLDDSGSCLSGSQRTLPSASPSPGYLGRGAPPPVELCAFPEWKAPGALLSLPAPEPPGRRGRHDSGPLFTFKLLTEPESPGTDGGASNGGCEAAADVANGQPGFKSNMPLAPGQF
As to the kind of experiment: Displacement of [3H]prazosin from cloned human adrenergic alpha 1B receptor expressed in CHO cells. In kind it is cell-based. An outline of the steps: as §1

The target of assay [3] is T3, Alpha-1D adrenergic receptor (Homo sapiens, UniProt P25100).
T3 sequence (P25100 whole entry): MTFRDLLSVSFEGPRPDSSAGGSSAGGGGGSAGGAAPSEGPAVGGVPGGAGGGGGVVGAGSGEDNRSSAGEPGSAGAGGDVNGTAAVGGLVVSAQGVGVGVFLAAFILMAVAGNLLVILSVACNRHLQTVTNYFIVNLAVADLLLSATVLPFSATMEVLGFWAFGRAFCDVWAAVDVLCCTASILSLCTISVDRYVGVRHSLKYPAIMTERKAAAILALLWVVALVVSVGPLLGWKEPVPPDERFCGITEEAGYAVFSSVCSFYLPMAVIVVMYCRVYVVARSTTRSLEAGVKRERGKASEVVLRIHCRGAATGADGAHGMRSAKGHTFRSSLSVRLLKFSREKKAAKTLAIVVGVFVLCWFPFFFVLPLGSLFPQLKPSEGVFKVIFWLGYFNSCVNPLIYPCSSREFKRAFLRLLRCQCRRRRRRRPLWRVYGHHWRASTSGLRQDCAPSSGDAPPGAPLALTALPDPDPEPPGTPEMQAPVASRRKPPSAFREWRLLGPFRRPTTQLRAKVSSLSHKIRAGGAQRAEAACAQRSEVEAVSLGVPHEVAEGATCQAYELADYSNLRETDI
As to the kind of experiment: Displacement of [3H]prazosin from cloned human adrenergic alpha 1D receptor expressed in CHO cells. The class given is cell-based. An outline of the steps: as §1

Assay [4] has as its target T4, 5-hydroxytryptamine receptor 1A (Rattus norvegicus, UniProt P19327).
T4 sequence (P19327 whole entry): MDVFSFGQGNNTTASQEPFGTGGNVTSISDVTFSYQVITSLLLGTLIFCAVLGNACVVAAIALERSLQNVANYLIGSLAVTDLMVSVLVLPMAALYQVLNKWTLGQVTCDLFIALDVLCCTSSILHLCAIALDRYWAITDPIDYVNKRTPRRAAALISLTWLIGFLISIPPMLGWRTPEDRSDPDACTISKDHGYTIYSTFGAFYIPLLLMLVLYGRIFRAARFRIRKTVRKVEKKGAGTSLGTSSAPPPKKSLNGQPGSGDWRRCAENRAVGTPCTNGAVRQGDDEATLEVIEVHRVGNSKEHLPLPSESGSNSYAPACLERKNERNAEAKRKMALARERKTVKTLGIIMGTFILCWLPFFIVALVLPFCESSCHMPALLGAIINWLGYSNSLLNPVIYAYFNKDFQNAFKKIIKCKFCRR
Nature of the assay: Displacement of [3H]8-OH-DPAT from 5-HT1A receptor in rat hippocampus. In kind it is tissue-based. An outline of the steps: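 Radioligand binding with [3H]-8-OH-DPAT in membrane preparations from rat hippocampus. Affinity is expressed as pKi.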

The target of assay [5] is Adrenergic receptors; alpha-1 A & B (Homo sapiens) (UniProt P35348+P35368). As to the kind of experiment: Selectivity for human adrenergic alpha 1B receptor over human adrenergic alpha 1A receptor. In kind it is protein assay.
A short description of assay [6]: Selectivity for 5HT1A receptor in rat hippocampus over human adrenergic alpha 1A receptor. The class given is tissue-based.
Assay [7] deals with Alpha adrenergic receptor (1a and 1d) (Homo sapiens) (UniProt P35348+P25100). Nature of the assay: Selectivity for human adrenergic alpha 1A receptor over human adrenergic alpha 1D receptor.
For assay [8], the target named is T5, Alpha-1A adrenergic receptor (Rattus norvegicus, UniProt P43140).
T5 sequence (P43140 whole entry): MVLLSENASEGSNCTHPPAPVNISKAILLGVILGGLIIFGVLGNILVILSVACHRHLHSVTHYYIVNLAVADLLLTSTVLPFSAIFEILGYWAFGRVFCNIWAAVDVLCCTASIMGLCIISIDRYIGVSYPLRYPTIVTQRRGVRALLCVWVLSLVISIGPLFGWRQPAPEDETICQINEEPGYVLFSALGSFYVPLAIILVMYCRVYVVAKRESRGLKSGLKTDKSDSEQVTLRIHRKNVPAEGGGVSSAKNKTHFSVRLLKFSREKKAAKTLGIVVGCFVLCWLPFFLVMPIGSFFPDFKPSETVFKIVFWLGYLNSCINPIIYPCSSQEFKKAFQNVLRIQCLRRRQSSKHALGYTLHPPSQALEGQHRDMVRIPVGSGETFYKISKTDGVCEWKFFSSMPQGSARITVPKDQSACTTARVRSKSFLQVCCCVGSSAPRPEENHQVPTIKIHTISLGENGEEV
Nature of the assay: Activity at adrenergic alpha 1A receptor assessed as antagonsim of noradrenaline-induced contraction of […]. The class given is functional, tissue-based, Sprague-Dawley. Conditions: read-out: pA2 (converted). An outline of the steps: (§2)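 Rat vas deferens, prostatic portion. Contraction was induced with (-)-noradrenaline, and blocking activity was measured as antagonism of that contraction.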

The species named for assay [9] is Cavia porcellus. Nature of the assay: Inverse agonist effect on calcium-induced increase in resting tension of calcium-depleted guinea pig thoracic aorta at 10 nM. The class given is functional. An outline of the steps: (§3)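 Guinea pig thoracic aorta was calcium-depleted and preincubated with antagonist, then challenged with Ca2+. The Ca2+-induced increase in resting tone was compared with the increase after the same Ca2+ challenge in the absence of antagonist.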

Assay [10] deals with T6, Alpha-2A adrenergic receptor (Rattus norvegicus, UniProt P22909).
T6 sequence (P22909 whole entry): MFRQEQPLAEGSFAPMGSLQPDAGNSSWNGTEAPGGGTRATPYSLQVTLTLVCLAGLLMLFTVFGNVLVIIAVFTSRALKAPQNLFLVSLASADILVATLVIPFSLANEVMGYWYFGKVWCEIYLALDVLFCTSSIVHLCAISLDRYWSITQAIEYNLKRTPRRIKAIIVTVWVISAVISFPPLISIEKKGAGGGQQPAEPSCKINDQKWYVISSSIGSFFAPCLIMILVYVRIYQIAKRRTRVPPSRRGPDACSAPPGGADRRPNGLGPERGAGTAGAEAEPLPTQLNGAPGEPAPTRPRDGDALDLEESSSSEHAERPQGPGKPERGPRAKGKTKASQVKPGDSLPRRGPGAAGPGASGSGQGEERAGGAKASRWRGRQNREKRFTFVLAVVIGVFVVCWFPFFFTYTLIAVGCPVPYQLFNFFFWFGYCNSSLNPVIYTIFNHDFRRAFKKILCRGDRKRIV
As to the kind of experiment: Activity at adrenergic alpha 2A receptor assessed as antagonism on clonidine-inhibited twitch responses of field-stimulated Sprague-Dawley rat vas deferens. Conditions: read-out: pA2 (converted).

In assay [11] the target is T7, Alpha-1D adrenergic receptor (Rattus norvegicus, UniProt P23944).
T7 sequence (P23944 whole entry): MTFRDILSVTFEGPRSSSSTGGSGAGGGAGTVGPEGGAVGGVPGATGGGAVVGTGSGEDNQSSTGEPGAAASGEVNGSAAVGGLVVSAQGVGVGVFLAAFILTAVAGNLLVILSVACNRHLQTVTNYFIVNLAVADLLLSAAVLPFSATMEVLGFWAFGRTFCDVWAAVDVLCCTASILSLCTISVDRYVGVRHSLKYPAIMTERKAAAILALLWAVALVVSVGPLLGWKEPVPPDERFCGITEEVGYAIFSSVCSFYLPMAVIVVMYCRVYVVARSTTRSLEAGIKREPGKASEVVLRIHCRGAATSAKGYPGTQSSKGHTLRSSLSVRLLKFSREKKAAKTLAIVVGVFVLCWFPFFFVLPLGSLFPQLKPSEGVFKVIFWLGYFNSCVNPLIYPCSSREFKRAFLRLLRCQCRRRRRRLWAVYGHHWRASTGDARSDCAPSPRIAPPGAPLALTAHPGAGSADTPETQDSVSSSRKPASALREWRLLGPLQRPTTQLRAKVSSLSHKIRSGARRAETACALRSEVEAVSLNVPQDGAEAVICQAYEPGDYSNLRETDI
As to the kind of experiment: Activity at adrenergic alpha 1D receptor assessed as antagonism on noradrenaline-induced contraction of Sprague-Dawley rat thoracic aorta. The class given is functional, tissue-based. The conditions noted are these: read-out: pA2 (converted). An outline of the steps: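 Rat thoracic aorta contracted with (-)-noradrenaline. Blocking activity was measured as antagonism of the contraction.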

The species named for assay [12] is Cavia porcellus. As to the kind of experiment: Inverse agonist effect on calcium-induced increase in resting tension of calcium-depleted guinea pig thoracic aorta at 100 nM. The class given is functional. An outline of the steps:
as §3

The target in assay [13] is T5, Alpha-1A adrenergic receptor. Nature of the assay: Activity at adrenergic alpha 1A receptor assessed as antagonism of noradrenaline-induced contraction of Sprague-Dawley rat vas deferens. The class given is functional, tissue-based. The conditions noted are these: read-out: pA2 (converted). An outline of the steps:
as §2

The values below come from ChEMBL document CHEMBL1137361, “WB4101-related compounds: new, subtype-selective alpha1-adrenoreceptor antagonists (or inverse agonists?)” (J Med Chem, 2006).

With `COc1ccc2c(c1OCCNC[C@@H]1COc3ccccc3O1)CCCC2`, the Ki in assay [1] is 0.0115 µM; in [2], 0.049 µM; in assay [3], 0.0158 µM; in [4] it was 0.132 µM. The figures for the Selectivity ratio in assay [5], in assay [6] and in assay [7] were 4.3, 11.5 and 1.3, respectively.

With `COc1cccc(-c2ccccc2)c1OCCNC[C@@H]1COc2ccccc2O1`, the Ki in [1] was 0.00933 µM; in [2] it was 0.151 µM; in assay [3], 0.0288 µM; in [4], 0.0776 µM. Besides, the Selectivity ratio in assay [5] was 16.2; in assay [6], 8.3; in [7], 3.1.

With `COc1cccc(OC)c1OCCNC[C@@H]1COc2cc3ccccc3cc2O1`, the Ki was 0.102 µM in [1], 0.427 µM in [2], 0.295 µM in assay [3] and 1 µM in assay [4]. In addition, the Selectivity ratio came out at 4.2 in assay [5], 9.8 in assay [6] and 2.9 in assay [7].

With `COc1ccc(-c2ccccc2)cc1OCCNC[C@@H]1COc2ccccc2O1`, the Ki in assay [1] was 0.0162 µM; in [2], 0.0617 µM; in assay [3], 0.0537 µM; in [4], 0.363 µM. In addition, the Selectivity ratio in assay [5] is 3.8; in [6], 22.4; in assay [7], 3.3.

Take `COc1cccc(OC)c1OCCNCC1COc2ccccc2O1` (stereo not given): the Kb in assay [8] was 0.000661 µM; in assay [10], 0.257 µM. Further, the Activity in [9] is 25%.

`COc1cccc(OC)c1OCCNC[C@@H]1COc2cc3c(cc2O1)CCCC3`: the Ki in assay [1] is 0.1 µM; in [2] it was 0.398 µM; in assay [3], 0.204 µM; in assay [4] it was 0.501 µM. The Selectivity ratio stood at 4 in assay [5], 5 in assay [6] and 2 in assay [7].

As for `COc1cc(-c2ccccc2)ccc1OCCNC[C@@H]1COc2ccccc2O1`, the Ki in assay [1] was 0.234 µM; in assay [2], 0.55 µM; in assay [3], 0.363 µM; in assay [4], 0.871 µM. Moreover, the Selectivity ratio in assay [5] is 2.3; in [6], 3.7; in assay [7] it was 1.5.

With `COc1cccc(OC)c1OCCNC[C@H]1COc2ccccc2O1.Cl`, the Ki in [1] was 0.000407 µM; in assay [4] it was 0.00245 µM. Besides, the Kb in assay [8] is 0.000324 µM; in assay [11], 0.000631 µM; in assay [10] it was 0.12 µM. Further, the Activity is on record as 10% in assay [9] and 27% in [12].

Consider `COc1ccc2ccccc2c1OCCNC[C@@H]1COc2cc3c(cc2O1)CCCC3`, for which the Ki in [1] was 0.324 µM; in assay [2], 0.55 µM; in assay [3], 0.955 µM; in [4], 3.63 µM. For the same molecule, the figures for the Selectivity ratio in assay [5], in assay [6] and in [7] were 1.7, 11.2 and 3, respectively.

Regarding `COc1cccc(OC)c1OCCNC[C@@H]1COc2ccccc2O1`, the Ki in assay [1] was 0.0112 µM; in assay [4] it was 0.0407 µM. For the same molecule, the Kb was 0.02 µM in assay [8], 0.0224 µM in assay [11], 0.0162 µM in assay [13] and 0.457 µM in assay [10].
